The record followed here is ChEMBL document CHEMBL1154863 (J Nat Prod, 2010).

Active and inactive are the calls of the source.

For test [1], the target named is Neuronal acetylcholine receptor; alpha4/beta2 (Rattus norvegicus, UniProt P09483+P12390). The test can be described thus: Displacement of [3H]epibatidine from alpha4beta2 nAChR in rat cerebral cortex after 4 hrs by scintillation counting. Format: tissue-based. An outline of the steps:
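Rat cerebral cortex homogenate (3 mg wet weight, washed three times) in 50 mM Tris pH 7.4 with NaCl, KCl, CaCl2, MgCl2. 4 h at room temperature. Filtration onto polyethylenimine-soaked GF/B, scintillation counting. Ki from IC50 by Cheng-Prusoff.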

Test [2] addresses Neuronal acetylcholine receptor subunit alpha-7 (Rattus norvegicus, UniProt Q05941). Put plainly: Displacement of [3H]iodo-MLA from alpha7 nAChR in rat cerebral cortex after 2 hrs by scintillation counting. The class given is tissue-based. An outline of the steps: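 Washed rat cerebral cortex homogenate (3 mg wet weight) in Tris pH 7.4 buffer with salts. 2 h on ice. Nonspecific binding defined with 300 µM (−)-nicotine. Filtered onto BSA-soaked GF/B, then microplate scintillation counting.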
For orientation: Loss of bound radioactivity is the signal in a displacement assay; it reports binding, not function.

Test [3] deals with Mus musculus. Put plainly: Antinociceptive activity in sc dosed mouse after 5 mins by tail flick test. The class given is functional. An outline of the steps:
(§1)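 Mice, tail-flick by the D'Amour–Smith method. Baseline latency 2–4 s, 10 s cutoff. Tested 5 min after s.c. injection. Response expressed as %MPE = (test−control)/(10−control)×100. 8–12 mice per dose, at least four doses per dose-response curve.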
Background: In hot-plate and tail-flick tests a longer latency is read as antinociception.

Test [4] concerns Mus musculus. The test can be described thus: Antinociceptive activity in sc dosed mouse assessed as reaction time taken to jump or lick paw after 5 mins by hot plate test. The class given is functional. An outline of the steps:
(§2)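 Mice placed in a glass cylinder on a 55.0 °C hot plate. Two control latencies taken at least 10 min apart; normal latency 8–12 s. Jump or paw lick scored. Tested 5 min after s.c. injection, eight mice per dose. %MPE calculated against a 40 s maximum.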

Test [5] relates to Mus musculus. Put plainly: Effect on rectal body temperature in sc dosed mouse assessed as change in temperature after 30 mins by inducible hypothermia test. The class given is functional. The conditions noted are these: 0.5 h. In a few lines:
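Rectal temperature measured in mice with a thermistor probe inserted 24 mm, read before and 30 min after s.c. saline or analogue. Change from pre-treatment value calculated for each mouse.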

Test [6] relates to Mus musculus. The test can be described thus: Effect on locomotory activity in sc dosed mouse assessed as change in spontaneous activity after 5 mins by photocell interruption readings. The class given is functional. An outline of the steps: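 Mice placed in photocell activity cages 5 min after s.c. saline or analogue. Beam interruptions recorded over the next 10 min and expressed as photocell interruption counts.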

The subject of test [7] is Mus musculus. The test can be described thus: Inhibition of nicotine-induced antinociception in sc dosed mouse assessed as tail withdrawal latency after 5 mins by tail flick test. The class given is functional.
Test [8] relates to Mus musculus. Put plainly: Inhibition of nicotine-induced antinociception in sc dosed mouse assessed as reaction time taken to jump or lick paw after 5 mins by hot plate test. The class given is functional.
The species named for test [9] is Rattus norvegicus. Put plainly: Selectivity ratio of Ki for rat alpha7 nAChR to Ki for rat alpha4beta2 nAChR.
Test [10] has as its system Mus musculus. The test can be described thus: Inhibition of nicotine-induced antinociception in mouse assessed as reaction time taken to jump or lick paw at 50 ug/kg after 5 mins by hot plate test. The class given is functional.
In test [11] the test system is Mus musculus. The test can be described thus: Antinociceptive activity in mouse at 2 mg/kg, sc after 5 mins by tail flick test. The class given is functional. The conditions noted are these: route subcutaneous. An outline of the steps: as §1
Test [12] concerns Mus musculus. Put plainly: Antinociceptive activity in mouse assessed as reaction time taken to jump or lick paw at 2 mg/kg, sc after 5 mins by hot plate test. The class given is functional. To be noted: route subcutaneous. In a few lines: as §2
For test [13], the system named is Mus musculus. The test can be described thus: Inhibition of nicotine-induced antinociception in mouse assessed as reaction time taken to jump or lick paw at 100 ug/kg after 5 mins by hot plate test. The class given is functional.
In test [14] the test system is Mus musculus. The test can be described thus: Inhibition of nicotine-induced antinociception in mouse assessed as reaction time taken to jump or lick paw at 10000 ug/kg after 5 mins by hot plate test. Format: functional.
The test system of test [15] is Mus musculus. The test can be described thus: Inhibition of nicotine-induced antinociception in mouse assessed as reaction time taken to jump or lick paw at 200 ug/kg after 5 mins by hot plate test. The class given is functional.
Where [16] appears, read: Mus musculus, Tail, sc, 5 min, read-out: ED50.

Neuronal acetylcholine receptor subunit alpha-7, sequence (Q05941 whole entry): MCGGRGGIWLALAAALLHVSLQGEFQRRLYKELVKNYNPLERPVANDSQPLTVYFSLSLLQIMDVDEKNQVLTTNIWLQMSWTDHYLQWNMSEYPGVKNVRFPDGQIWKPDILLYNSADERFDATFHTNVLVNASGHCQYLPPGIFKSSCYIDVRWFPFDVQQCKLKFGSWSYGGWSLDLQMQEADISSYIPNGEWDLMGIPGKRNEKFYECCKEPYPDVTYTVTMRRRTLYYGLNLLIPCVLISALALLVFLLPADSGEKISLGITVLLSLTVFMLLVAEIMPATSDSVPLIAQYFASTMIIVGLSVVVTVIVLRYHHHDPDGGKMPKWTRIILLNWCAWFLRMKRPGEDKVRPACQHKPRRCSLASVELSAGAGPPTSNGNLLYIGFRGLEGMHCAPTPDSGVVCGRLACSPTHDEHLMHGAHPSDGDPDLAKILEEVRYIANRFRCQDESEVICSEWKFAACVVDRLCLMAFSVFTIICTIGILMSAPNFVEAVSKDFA
Neuronal acetylcholine receptor; alpha4/beta2, sequence (P09483 whole entry): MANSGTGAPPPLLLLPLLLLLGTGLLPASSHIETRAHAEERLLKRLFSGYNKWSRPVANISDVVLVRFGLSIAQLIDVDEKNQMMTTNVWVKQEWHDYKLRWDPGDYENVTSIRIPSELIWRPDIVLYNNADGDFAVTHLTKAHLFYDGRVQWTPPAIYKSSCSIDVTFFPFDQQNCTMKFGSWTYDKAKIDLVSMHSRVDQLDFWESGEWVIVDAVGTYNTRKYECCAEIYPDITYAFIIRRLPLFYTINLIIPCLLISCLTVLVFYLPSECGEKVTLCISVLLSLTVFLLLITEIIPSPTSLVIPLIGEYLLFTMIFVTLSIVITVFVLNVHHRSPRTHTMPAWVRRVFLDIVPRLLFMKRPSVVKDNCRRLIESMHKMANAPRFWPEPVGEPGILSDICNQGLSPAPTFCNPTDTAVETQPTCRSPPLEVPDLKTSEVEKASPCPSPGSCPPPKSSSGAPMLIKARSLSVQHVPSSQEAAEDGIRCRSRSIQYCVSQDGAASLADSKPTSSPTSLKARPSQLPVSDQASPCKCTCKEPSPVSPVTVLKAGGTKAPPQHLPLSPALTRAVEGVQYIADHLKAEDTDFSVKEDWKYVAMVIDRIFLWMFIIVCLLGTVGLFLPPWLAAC
Neuronal acetylcholine receptor; alpha4/beta2, sequence (P12390 whole entry): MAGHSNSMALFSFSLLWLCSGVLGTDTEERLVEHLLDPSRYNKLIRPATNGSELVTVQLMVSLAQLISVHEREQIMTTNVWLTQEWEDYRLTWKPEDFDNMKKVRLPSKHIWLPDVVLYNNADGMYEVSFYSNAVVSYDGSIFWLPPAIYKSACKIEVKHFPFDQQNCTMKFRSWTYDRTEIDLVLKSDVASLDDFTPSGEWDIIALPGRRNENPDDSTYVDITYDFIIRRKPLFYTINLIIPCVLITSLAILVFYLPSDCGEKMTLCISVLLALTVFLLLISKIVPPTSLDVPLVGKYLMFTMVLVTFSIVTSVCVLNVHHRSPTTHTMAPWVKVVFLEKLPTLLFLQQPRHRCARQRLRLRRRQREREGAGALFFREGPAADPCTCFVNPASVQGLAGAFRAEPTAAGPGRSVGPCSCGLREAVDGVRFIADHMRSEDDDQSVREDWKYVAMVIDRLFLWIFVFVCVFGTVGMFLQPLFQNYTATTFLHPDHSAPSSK

As to `Nc1cccc(-c2cc([C@H]3C[C@@H]4CC[C@H]3N4)cnc2Cl)c1`, the Ki – broadly, a measure of affinity in units of concentration, obtained from inhibition or displacement – in test [1] worked out at 0.017 nM; in [2], 256 nM. Also, the median effective dose (ED50) – broadly, the midpoint of the dose-response relation – in test [3] (setting [16]) was 0.34 mg/kg; in test [4], 0.3 mg/kg; in test [5] it was 0.31 mg/kg; in test [6] it was 0.03 mg/kg. Besides, the AD50 worked out at 0.00014 mg/kg in [7] and 0.026 mg/kg in test [8].

In the case of `Clc1cccc(-c2cc([C@H]3C[C@@H]4CC[C@H]3N4)cnc2Cl)c1`, the Ki is 0.013 nM in [1] and 30.5 nM in test [2]. The ED50 amounted to 3.4 mg/kg in [3] (setting [16]), 4.2 mg/kg in test [4], 0.38 mg/kg in test [5] and 0.06 mg/kg in test [6]. Also, the values for the AD50 in test [7] and in test [8] were 0.0022 mg/kg and 0.08 mg/kg, respectively. In test [9], the Ratio Ki came to 2000.

Turning to `Clc1ccc([C@@H]2C[C@H]3CC[C@@H]2N3)cn1` (stereo in doubt; (+)-1) [(+)-EPIBATIDINE], the ED50 in test [3] (setting [16]) was determined as 0.0061 mg/kg; in test [4], 0.004 mg/kg; in test [5] it was 0.004 mg/kg; in [6], 0.001 mg/kg.

As for `CN1CCC[C@H]1c1cccnc1` [NICOTINE], the ED50 was 1.3 mg/kg in test [3] (setting [16]), 0.65 mg/kg in test [4], 1 mg/kg in test [5] and 0.5 mg/kg in test [6].

For `O=[N+]([O-])c1cccc(-c2cc([C@H]3C[C@@H]4CC[C@H]3N4)cnc2Cl)c1`, the figures for the Ki in [1] and in [2] were 0.008 nM and 229 nM, respectively. In addition, the median effective dose (ED50) in [3] (setting [16]) was determined as 4.6 mg/kg; in test [4], 3.2 mg/kg; in [5], 1.4 mg/kg; in [6] it was 0.9 mg/kg. Moreover, the AD50 came out at 0.00025 mg/kg in test [7] and 0.18 mg/kg in test [8].

For the compound `Clc1ncc([C@H]2C[C@@H]3CC[C@H]2N3)cc1-c1cccc(Br)c1`, the Ki stood at 0.016 nM in test [1] and 85 nM in [2]. Moreover, the median effective dose (ED50) in test [3] (setting [16]) stood at 0.54 mg/kg; in [4], 2.2 mg/kg; in [5], 0.67 mg/kg; in test [6], 0.11 mg/kg. Further, the AD50 in [7] was found to be 0.01 mg/kg; in [8], 0.22 mg/kg.

For `c1cnc2cc3c(cc2n1)[C@@H]1CNC[C@H]3C1`, the result in test [3] and in test [4] was inactive.

For `O=[N+]([O-])c1ccc(-c2cc([C@H]3C[C@@H]4CC[C@H]3N4)cnc2Cl)cc1`, the Ki in test [1] was determined as 0.015 nM; in test [2], 250 nM. Besides, the median effective dose (ED50) in test [3] (setting [16]) was 0.46 mg/kg; in [4], 0.38 mg/kg; in [5] it was 0.23 mg/kg; in test [6], 0.24 mg/kg. Besides, in test [7], the AD50 came out at 0.007 mg/kg. Moreover, in [10], the inhibition in vivo (in general, the relative decrease from the control value, in per cent) at 0.05 mg/kg turned out to be 17%.

On to `CN(C)c1cccc(-c2cc([C@H]3C[C@@H]4CC[C@H]3N4)cnc2Cl)c1`, for which the figures for the inhibitory constant (Ki) in test [1] and in test [2] were 0.009 nM and 1100 nM, respectively. Also, the Activity in [11] and in [12] was 0% throughout. Besides, in test [5], the 50% effective dose (ED50) stood at 3.3 mg/kg. Also, the AD50 in test [7] was 0.02 mg/kg; in test [8], 0.56 mg/kg.

On to `Nc1ccc(-c2cc([C@H]3C[C@@H]4CC[C@H]3N4)cnc2Cl)cc1`, for which the Ki in test [1] turned out to be 0.034 nM; in [2], 234 nM. Further, the ED50 in test [3] (setting [16]) is 5 mg/kg; in test [4] it was 4.5 mg/kg; in test [5] it was 1.1 mg/kg; in test [6], 0.52 mg/kg. Moreover, in test [7], the AD50 was determined as 0.006 mg/kg. Moreover, in test [13], the inhibition in vivo at 0.1 mg/kg was found to be 0%.

For the compound `Fc1ccc(-c2cc([C@H]3C[C@@H]4CC[C@H]3N4)cnc2Cl)cc1`, the inhibition constant Ki in test [1] was found to be 0.017 nM; in test [2], 309 nM. The ED50 in [3] (setting [16]) stood at 2.48 mg/kg; in test [4], 1.27 mg/kg; in test [5], 0.33 mg/kg; in test [6], 0.33 mg/kg. Also, in test [7], the AD50 is 0.0005 mg/kg. Also, in test [13], the inhibition in vivo at 0.1 mg/kg was determined as 30%.

On to `Clc1ccc(-c2cc([C@H]3C[C@@H]4CC[C@H]3N4)cnc2Cl)cc1`, for which the Ki worked out at 0.039 nM in test [1] and 209 nM in [2]. The ED50 in [3] (setting [16]) is 2.6 mg/kg; in test [4] it was 2 mg/kg; in [5], 0.89 mg/kg; in [6], 0.53 mg/kg. Also, in test [7], the AD50 worked out at 0.001 mg/kg. Besides, the inhibition in vivo at 0.1 mg/kg in [13] was 10%.

`Clc1ncc([C@H]2C[C@@H]3CC[C@H]2N3)cc1-c1ccccc1`: the Ki in test [1] is 0.021 nM; in test [2], 260 nM. Further, the median effective dose (ED50) was found to be 0.7 mg/kg in test [3] (setting [16]), 1 mg/kg in test [4], 0.4 mg/kg in test [5] and 0.35 mg/kg in [6]. The AD50 in test [7] amounted to 0.28 mg/kg. Further, in test [14], the inhibition in vivo at 10 mg/kg is 30%.

Regarding `Clc1ccc([C@@H]2C[C@H]3CC[C@@H]2N3)cn1` (stereo in doubt; (-)-1) [(+)-EPIBATIDINE], in [3], the ED50 came out at 0.0066 mg/kg.

For the compound `Fc1cccc(-c2cc([C@H]3C[C@@H]4CC[C@H]3N4)cnc2Cl)c1`, the inhibitory constant (Ki) in test [1] amounted to 0.012 nM; in test [2], 250 nM. Further, the 50% effective dose (ED50) is 1 mg/kg in test [3] (setting [16]), 0.43 mg/kg in [4], 0.19 mg/kg in test [5] and 0.07 mg/kg in test [6]. The AD50 in test [7] was determined as 0.0039 mg/kg; in test [8] it was 0.086 mg/kg.

Turning to `COc1cccc(-c2cc([C@H]3C[C@@H]4CC[C@H]3N4)cnc2Cl)c1`, the inhibition constant (Ki) in test [1] was 0.019 nM; in test [2], 558 nM. Further, the ED50 in [3] (setting [16]) stood at 0.7 mg/kg; in test [4], 0.8 mg/kg; in test [5], 0.7 mg/kg; in test [6], 0.2 mg/kg. Besides, the AD50 in test [7] worked out at 0.029 mg/kg. Further, in [13], the inhibition in vivo at 0.1 mg/kg was 0%.

For `COc1ccc(-c2cc([C@H]3C[C@@H]4CC[C@H]3N4)cnc2Cl)cc1`, the Ki in test [1] was found to be 0.022 nM; in test [2], 175 nM. Further, the ED50 in test [3] (setting [16]) is 2.36 mg/kg; in [4], 1.1 mg/kg; in [5], 0.79 mg/kg; in [6], 0.43 mg/kg. The AD50 in test [7] came to 0.01 mg/kg. Also, the inhibition in vivo at 0.2 mg/kg in test [15] was 10%.
